High-throughput results: PubChem, several laboratories
Compounds with a hit are over-represented: about 3.7% of the library has one in this group of screens.
procasp3 activ – activators of human procaspase-3; P42574; recombinant procaspase-3 D3A, Ac-DEVD-pNA absorbance 405 nm; activation, % at 8.5 µM; 330,000 compounds, 0.11% hits; AID 463141;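 active means activation above the mean of all tested compounds plus 3 SD, cut at about 21% in these data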;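 further: 0% = DMSO alone and 100% = DMSO wells spiked with extra 5 µM PC-3 D3A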
Target sequence (P42574 whole entry D9A/D28A/D175A): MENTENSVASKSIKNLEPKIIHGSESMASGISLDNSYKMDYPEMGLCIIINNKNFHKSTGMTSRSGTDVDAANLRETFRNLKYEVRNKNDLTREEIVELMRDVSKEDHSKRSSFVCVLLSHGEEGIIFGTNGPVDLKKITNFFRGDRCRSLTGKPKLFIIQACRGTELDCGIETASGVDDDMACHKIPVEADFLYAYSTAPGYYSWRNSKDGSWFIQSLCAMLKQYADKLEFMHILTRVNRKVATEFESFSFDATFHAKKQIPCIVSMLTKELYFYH
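Assay system – Procaspase-3 D3A mutant · Benchmarks – DMSO low control, extra-enzyme high control · Technique – 405 nm absorbance of p-nitroaniline, reads at 0 and 120 min · Doses – 8.5 µM nominal · Measure – % activation between DMSO and enzyme-spiked controls · Also added – Ac-DEVD-pNA chromogenic peptide substrate · Schedule – 1 h compound preincubation, 2 h substrate hydrolysis at 25 °C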
MPTP block – permeability transition pore inhibition; 360,000 compounds, 1.4% hits; isolated mouse mitochondria, Ca2+ swelling absorbance, 30 min; inhibition, % at 10 µM;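 active means inhibition of 50% or more, scaled per plate between neutral and stimulator controls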;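 further: 0% = DMSO wells given calcium and 100% = 1 mM EGTA wells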
NR3A LBD binder – modulators (binders) of human NR3A ligand-binding domain. Tm shift relative to glycine control, % at 25 µM. 340,000 compounds, 2.5% hits. NR3A LBD differential scanning fluorimetry, Tm shift; 0% = protein alone, 100% = glycine-bound protein. AID 1259313;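 active means melting temperature shift of at least 10% of the positive control shift, at one fixed dose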
aDG glyco up – increases alpha dystroglycan glycosylation; activation, % at 10 µM; Pro5-aDG cells, alpha-DG glycosylation AlphaScreen (IIH6); 0% Pro5, 100% B10-LARGE cell signal; 360,000 compounds, 0.22% hits;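 active means activation of at least 8% versus controls, or a plate z-score of at least 8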;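 further: Pro5 are CHO cells carrying HIG-tagged alpha-DG that lacks glycosylation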
procasp7 counter – counter-screen: procaspase-7 (human) activation | P55210 | recombinant procaspase-7, Ac-DEVD-pNA absorbance 405 nm; D23A/D198A/D206A triple mutant, cannot self-cleave; scale: DMSO 0, 5 µM enzyme 100 | activation, % at 8.5 µM | 330,000 compounds, 0.093% hits | AID 463210;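 active means percent activation above the screen-wide mean plus 3 SD, cut at about 25% in these data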
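Assay system: Uncleavable procaspase-7 mutant enzyme / Input: 2 µM procaspase-7 mutant as dispensed / Dosing: single nominal 8.5 µM compound dose, 0.8% DMSO final / Timing: 1 h enzyme–compound preincubation and 2 h substrate reaction, both 25 °C / Detection: p-Nitroaniline absorbance at 405 nm, read at 0 and 120 min / Replication: singlicate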
aDG glyco conf – alpha-DG glycosylation activation, confirmation. activation, % at 10 µM (by protocol). shares compounds with aDG glyco up. Pro5-aDG cells, IIH6 AlphaLISA; scaled to LARGE-overexpressing B10 cells as 100%. 600 compounds, 17% hits;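 active means activation of at least 7% in one or more replicates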;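 further: cells exposed to compound for two days before detection; 0% = DMSO-treated Pro5 cells and 100% = DMSO-treated B10-LARGE cells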
Starred values were filed as active, the others as inactive; x = no result given.

SMILES	procasp3 activ	MPTP block	NR3A LBD binder	aDG glyco up	procasp7 counter	aDG glyco conf
CCOC(=O)c1cnc2ccc(OC)cc2c1NCc1ccccc1	1.9	2.0	4.1	0.0	8.2	x
COc1ccccc1NS(=O)(=O)c1cc([N+](=O)[O-])ccc1N/N=C/c1sc(N2CCOCC2)nc1-c1ccccc1	0.0	15.9	5.6	-0.6	-4.3	x
CCC1CCCN1Cn1cnc2c([nH]c3ccc(OC)cc32)c1=O (configuration not stated)	3.9	-1.4	3.7	3.8*	1.7	0.5
CCOC(=O)n1cnc2nc(N)nc(SC)c21	x	0.5	-4.1	0.1	x	x
Cc1ccc(-n2ncc3c(SCc4cccc(C)c4)ncnc32)cc1	6.2	7.3	-2.0	0.0	-3.2	x
COCCCNc1nc2c(c(=O)[nH]c(=O)n2C)n1CC(O)COc1ccccc1 (configuration not stated)	-6.0	0.1	-0.8	10.9*	1.7	-1.0
COc1ccc(-c2noc(CCCC(=O)N3CCN(c4cc(C)ccc4C)CC3)n2)cc1	1.1	14.8	4.5	0.2	-0.7	x
Cc1nnc(SCc2ccccn2)n(N)c1=O	-3.4	-3.9	0.8	3.5*	10.0	0.0
CCOC1=C2CN(S(=O)(=O)c3ccc(C)cc3)[C@H](c3ccccc3)C[C@@H]2N(S(=O)(=O)c2ccc(C)cc2)[C@H](c2ccccc2)C1	x	-0.1	x	6.8*	x	-1.1
O=C1c2ccccc2-c2n[nH]c(=O)c3ccc(N4CCCCC4)c1c23	3.2	1.0	-3.4	-0.5	-6.1	x
O=C(Nc1ccc(S(=O)(=O)N2CCOCC2)cc1)c1ccc([N+](=O)[O-])o1	2.7	2.5	-2.2	0.5	-2.8	x
COc1ccccc1CCNCc1ccc(OC)c(OCc2ccccc2)c1	14.6	12.1	0.3	5.6*	-2.4	1.7
Cc1cccc(C)c1Cn1c(C)c(C(=O)NCc2ccc([N+](=O)[O-])cc2)sc1=O	x	0.9	x	0.1	x	x
Cc1cc2ncc(S(=O)(=O)c3ccccc3)c(N)n2n1	-3.5	-0.2	1.7	6.3*	-0.1	0.7
O=C(O)CSc1nnc(-c2ccccc2O)n1Cc1ccccc1	4.6	0.0	0.3	83.0*	2.1	-0.4
Cc1cc(OC(C)C(=O)NCCN2CCOCC2)c2c(C)cc(=O)oc2c1 (configuration not stated)	5.8	0.8	-2.4	8.3*	-6.4	1.1
O=C1c2ccccc2C(Nc2ccc(S(=O)(=O)N3CCOCC3)cc2)N1c1cccnc1 (configuration not stated)	-2.0	-0.4	1.5	10.2*	2.2	0.0
CCc1nc(CN2CCCC(C(=O)c3ccc4c5c(cccc35)CC4)C2)c(C)[nH]1 (configuration not stated)	8.0	4.0	-1.3	7.3*	-1.6	-0.6
CCN(CC)S(=O)(=O)c1ccc(=O)n(CC(=O)N2CCCc3cc(C)ccc32)c1	3.5	-1.6	-1.8	0.1	-6.1	x
Cc1onc(-c2ccccc2)c1C(=O)N/N=C/c1ccc([N+](=O)[O-])s1	0.9	-0.3	-9.8	6.0*	-7.1	3.1
CN1CC2(Cc3c1ccc1ccccc31)C(=O)OC(C)(C)OC2=O	-7.0	-0.6	-0.3	6.4*	5.7	-0.8
NC(=O)c1cc([N+](=O)[O-])ccc1NCC1CCCCC1	-0.4	-0.7	-0.4	0.1	-7.3	x
c1cncc(-c2nnc(-c3cccnc3)nn2)c1	-4.0	1.5	1.1	13.0*	-3.6	7.6*
COCc1cc(C)nc(OCC(=O)N/N=C/c2ccc(O)cc2)c1C#N	11.6	0.7	-6.8	-0.2	9.8	x
N#CCCCc1cn(-c2nc3ccccc3s2)nn1	x	1.2	x	-0.2	x	x
COc1ccc(OC)c(C(=O)N(C[C@H]2CC[C@@H]([C@@H]3CC[C@H](CO)O3)O2)C(C(=O)NC(C)(C)C)c2ccc(-c3ccccc3)cc2)c1 (some centres not stated)	3.3	2.6	0.8	5.8*	-13.1	0.7
CC1(C(=O)NCc2ccccc2)CSCC(=O)N1CCc1c[nH]c2ccccc12 (configuration not stated)	x	-0.5	x	-0.3	x	x
